Sampled rows, rich in hits. Any-hit rate of the full collection: about 6%.
cytoskel mod: modifiers of cytoskeleton assembly; HUVEC TNFa F-actin phalloidin imaging, high content; inhibition, % at 2 µM; 91,000 compounds, 0.18% hits; AID 836;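 active = inhibition above the batch mean plus 3 SD and confirmed as a hit by visual image inspection, cut at about 30% in these data, passing the limit was not always enough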
HUVEC inhibit: human endothelial cell proliferation inhibition. viability, % at 10 µM (by protocol). 86,000 compounds, 1.1% hits. HUVEC proliferation, CellTiter-Glo luminescence, 72 h; active compounds read low;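 active = viability at or below 30%; inactive = viability above 30%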
H69AR growth 86K: blocks growth of human H69AR lung tumor cells; H69AR lung tumor viability, ATP luminescence, 72 h; active compounds read low; viability, % at 10 µM; 85,000 compounds, 6% hits;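 active = viability at or below 40%; inactive = viability above 40%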;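 note: multidrug resistant small cell line overexpressing MRP-1 efflux transporter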
PTK2B oligo ant: Pyk2 (human) oligomerization antagonism. 99,000 compounds, 0.83% hits. AID 1347419. z-score (the deposit names both 25 µM and 10 µM). Q14289. Q293 cells, Pyk2 FERM NanoBiT luminescence; active compounds read low;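 active = Z-score of -3 or lower, scaled per plate to the spread of control and sample wells; inactive = z-score above -3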;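 note: negative z-score means lost luminescence so less FERM oligomerization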
Target sequence (Q14289 whole entry, looked up): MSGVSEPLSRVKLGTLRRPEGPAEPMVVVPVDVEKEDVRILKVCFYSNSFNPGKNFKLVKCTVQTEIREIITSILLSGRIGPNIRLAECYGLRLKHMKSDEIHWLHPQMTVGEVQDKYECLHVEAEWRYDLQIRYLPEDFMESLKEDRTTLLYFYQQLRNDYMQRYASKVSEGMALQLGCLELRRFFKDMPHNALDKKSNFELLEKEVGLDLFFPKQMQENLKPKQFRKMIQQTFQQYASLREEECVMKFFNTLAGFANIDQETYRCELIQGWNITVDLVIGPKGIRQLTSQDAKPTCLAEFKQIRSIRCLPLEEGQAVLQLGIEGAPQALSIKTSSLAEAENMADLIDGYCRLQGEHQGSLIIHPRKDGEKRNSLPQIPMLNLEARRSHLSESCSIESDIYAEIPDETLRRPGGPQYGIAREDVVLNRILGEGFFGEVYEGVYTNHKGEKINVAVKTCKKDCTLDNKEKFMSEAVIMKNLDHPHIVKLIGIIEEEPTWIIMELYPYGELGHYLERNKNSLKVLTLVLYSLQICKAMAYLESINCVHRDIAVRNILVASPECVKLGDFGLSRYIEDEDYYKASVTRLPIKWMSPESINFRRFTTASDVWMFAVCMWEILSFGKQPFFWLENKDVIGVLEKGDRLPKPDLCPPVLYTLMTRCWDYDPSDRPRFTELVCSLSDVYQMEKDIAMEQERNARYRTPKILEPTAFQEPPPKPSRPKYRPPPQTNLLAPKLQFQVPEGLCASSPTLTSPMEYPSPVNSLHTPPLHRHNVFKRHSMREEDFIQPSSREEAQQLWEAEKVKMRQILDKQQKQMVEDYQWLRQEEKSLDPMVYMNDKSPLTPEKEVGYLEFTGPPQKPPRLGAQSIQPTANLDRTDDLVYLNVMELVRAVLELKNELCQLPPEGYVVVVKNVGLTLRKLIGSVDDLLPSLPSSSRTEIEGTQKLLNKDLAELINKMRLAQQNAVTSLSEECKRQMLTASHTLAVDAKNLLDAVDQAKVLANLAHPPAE
Jurkat tox 60K: reduces viability or proliferation of Jurkat cells. Jurkat E6.1 viability, ATP luminescence, 48 h. inhibition, % at 4 µM. 56,000 compounds, 1.2% hits. AID 463;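 active = inhibition above the mean inhibition of all tested compounds plus 3 SD, cut at about 28% in these data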
Fibroblast inh: blocks proliferation of human lung fibroblasts. LL 47 human lung fibroblast viability, ATP luminescence; active compounds read low. viability, % at 10 µM. 85,000 compounds, 1.1% hits. AID 719;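 active = viability at or below 50% in the single dose screen; inactive = viability above 50%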;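 note: compound exposure lasted 72 h before the ATP readout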
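Material: Human LL 47 lung fibroblast cells | Input: 1,150 cells/well | Buffer or medium: IMEM plus 15% FBS | Compound dosing: 0.1% DMSO in all compound wells | Times: Overnight cell rest, 72 h compound treatment at 37 °C | Signal: CellTiter-Glo luminescence measuring cellular ATP | Measure: % viability versus median cells-only luminescence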
Large screens that a line does not name were inactive.

O=C(NC1CCCC1)C(c1ccccc1)N(Cc1ccc2c(c1)OCO2)C(=O)Cc1cccs1 (centres undefined)	PTK2B oligo ant -3.1 (no result: Jurkat tox 60K)
CCn1c(SCC(=O)N2CCCC2)nc2ccccc2c1=O	none
CCn1c(SCC(=O)N2CCC(C(N)=O)(N3CCCCC3)CC2)nc2ccccc2c1=O	H69AR growth 86K 9.0
Cc1cc(-c2ccccc2)nc2cc(C(=O)N(Cc3ccccc3)Cc3ccccc3)nn12	HUVEC inhibit 26, H69AR growth 86K 40 (no result: Jurkat tox 60K)
CCOC(=O)CSc1nc(C2CC2)cc(-c2ccc(F)cc2)c1C#N	PTK2B oligo ant -3.3 (no result: HUVEC inhibit, H69AR growth 86K, Jurkat tox 60K, Fibroblast inh)
CCCN1/C(=C2/SC(=S)N(CC)C2=O)C=Cc2ccccc21	PTK2B oligo ant -3.1 (no result: Jurkat tox 60K)
COc1ccc(-c2[nH]ncc2-c2cnn(-c3ccccc3)c2)c(O)c1	none (no result: HUVEC inhibit, H69AR growth 86K, Jurkat tox 60K, Fibroblast inh)
CC1CC(C)CN(S(=O)(=O)c2ccc(C(=O)NCCCn3ccnc3)cc2)C1 (centres undefined)	H69AR growth 86K 2.7, Jurkat tox 60K 100.7, Fibroblast inh 14.7 (no result: cytoskel mod)
CCOc1cccc(C(=O)Nc2ccccc2N2CCN(C(=O)C(C)C)CC2)c1	none
Cc1cc2c(cc(C(=O)OCC(=O)NCc3cccs3)n2C(C)C)o1	H69AR growth 86K 27, Jurkat tox 60K 64
Cc1onc(-c2ccccc2)c1C(=O)Nc1ccccc1N1CCOCC1	H69AR growth 86K 31 (no result: cytoskel mod)
CCOC(=O)c1c(NC(=O)Cn2c(C)nc3ccccc32)sc2c1CCC2	H69AR growth 86K 36
Nc1ccc(-c2nc3c(Cl)c(N)ccc3[nH]2)cc1	H69AR growth 86K 21
COc1ccc(CN2CCC(C(=O)NCCc3ccc(OC)c(OC)c3)CC2)c(OC)c1	none (no result: Jurkat tox 60K)
Cn1c2c(c(=O)n(C)c1=O)C1c3cc(Cl)ccc3OCC1CO2 (centres undefined)	none (no result: Jurkat tox 60K)
COc1cc2c(cc1OC)C1(Nc3c-2c(C)nn3-c2ccccc2)C(=O)Nc2ccccc21 (centres undefined)	none (no result: Jurkat tox 60K)
Cc1nnsc1SCCNC(=O)c1ccc(F)cc1	none (no result: HUVEC inhibit, H69AR growth 86K, Jurkat tox 60K, Fibroblast inh)
COc1ccc(OC)c(NC(=O)C2CCCN(S(=O)(=O)c3cccc4nsnc34)C2)c1 (centres undefined)	H69AR growth 86K 40
Cc1ccc(NC(=O)CSc2nc3ccccc3c(=O)n2CCCC(=O)N2CCCC2)cc1	H69AR growth 86K 15 (no result: Jurkat tox 60K)
O=C(Nc1ccc(SC(F)F)cc1)c1cccc2nc3ccccc3nc12	HUVEC inhibit 26, H69AR growth 86K 10, Fibroblast inh 39 (no result: Jurkat tox 60K)
N#CC(c1ccccc1)c1ccc2c(C(F)(F)F)cc(C(F)(F)F)nc2n1 (centres undefined)	H69AR growth 86K 24.2, Fibroblast inh 39.2 (no result: Jurkat tox 60K)
CCn1c(SCC(=O)Nc2ccccc2OC)nc2ccccc2c1=O	none (no result: Jurkat tox 60K)
COc1ccc(-c2nnc(SCc3nnc(-c4ccccc4)o3)n2-c2ccccc2)cc1	H69AR growth 86K 2.6
O=S(=O)(c1ccc2oc3ccc(S(=O)(=O)N4CCCCC4)cc3c2c1)N1CCCCC1	none (no result: Jurkat tox 60K)
COc1ccccc1N1CCN(C(c2cccs2)C(C)NC(=O)c2cccs2)CC1 (centres undefined)	none (no result: Jurkat tox 60K)
CC(=O)Nc1ccc(Nc2ncnc3c2cnn3-c2cccc(C)c2)cc1	none (no result: HUVEC inhibit, H69AR growth 86K, Fibroblast inh)
COC(=O)C1=CN(C(C)C)C=C(C(=O)OC)C1c1cc(Br)c(OC)c(OC)c1	PTK2B oligo ant -3.6 (no result: Jurkat tox 60K)
CC(=O)Nc1ccc(N2C(C(C)=O)=NN(c3ccc(Cl)cc3)C2c2sccc2C)cc1 (centres undefined)	H69AR growth 86K 38 (no result: Jurkat tox 60K)
N/C(=N\OC(=O)c1cccc(F)c1)c1ccccc1	none (no result: HUVEC inhibit, H69AR growth 86K, Jurkat tox 60K, Fibroblast inh)
Cc1ccc(C)c(Cn2c(C(=O)OC(C)C)cc3c2ccn3C)c1	none (no result: Jurkat tox 60K)
Nc1ccc2nc(-c3cc(Cl)c(N)c(Cl)c3)[nH]c2c1	H69AR growth 86K 35 (no result: Jurkat tox 60K)
Cc1c(NC(=O)c2n[nH]c(=O)c3ccccc23)c(=O)n(-c2ccccc2)n1C	none (no result: Jurkat tox 60K)
COc1ccc(C2CC(=O)C(C=NCCN3CCN(C(C)=O)CC3)=C(O)C2)cc1OC (centres undefined)	none (no result: cytoskel mod, PTK2B oligo ant)
Cc1ccccc1OCc1nnc2c3cnn(C)c3ncn12	none (no result: cytoskel mod)
Cn1c(-c2ccc3c(c2)OCO3)cnc1NC(=O)CCC(=O)NCCc1ccccc1	none
COc1ccccc1-c1nnc(Nc2nc3c(OC)cccc3s2)o1	Jurkat tox 60K 87 (no result: cytoskel mod, HUVEC inhibit, H69AR growth 86K, Fibroblast inh)
CCCCn1c(N)c(N(CC(C)C)C(=O)CN(C)Cc2cccc(OC)c2)c(=O)[nH]c1=O	none (no result: Jurkat tox 60K)
O=S(=O)(c1ccc(N2CCC(c3ccc(Cl)cc3)=N2)cc1)N(CCO)CCO	H69AR growth 86K 13 (no result: Jurkat tox 60K)
COC(=O)c1ccccc1NC(=O)c1ccc(-c2ccccc2F)o1	H69AR growth 86K 13
Oc1c(C(Nc2nc3ccccc3s2)c2ccco2)ccc2cccnc12 (centres undefined)	HUVEC inhibit 4.5, Jurkat tox 60K 62, Fibroblast inh 17
CCOc1ccc(S(=O)(=O)N2CCN(c3ccc(OC)cc3)CC2)c2cccnc12	H69AR growth 86K 34.8
O=C(c1cccs1)n1nc(-c2ccc(Cl)cc2)nc1NCc1ccco1	none (no result: Jurkat tox 60K)
Cc1ccc(O)c(-c2cc(-c3ccccc3C)[nH]n2)c1	H69AR growth 86K 0.5 (no result: cytoskel mod)
CCC(=O)Oc1ccc(C/C(=N\O)c2ccc(O)cc2O)o1	H69AR growth 86K 16
Cc1ccc(C(C#N)c2ccc3c(C(F)(F)F)cc(C(F)(F)F)nc3n2)cc1 (centres undefined)	H69AR growth 86K 23.9 (no result: Jurkat tox 60K)
CC(=O)c1c(C)oc(C)c1CSCc1ccc(C(=O)O)o1	none
COc1ccc(CC(=O)n2nc(-c3ccc(Cl)cc3)nc2NCc2ccco2)cc1	H69AR growth 86K 30 (no result: Jurkat tox 60K)
CCOC(=O)c1c(NC(=O)c2noc3c2CCCC3)sc2c1CCCC2	none (no result: cytoskel mod, PTK2B oligo ant)
Cc1ccc(S(=O)(=O)N2CCC(C(=O)NNS(=O)(=O)c3ccc(Cl)cc3)CC2)cc1	none (no result: HUVEC inhibit, H69AR growth 86K, Jurkat tox 60K, Fibroblast inh)
COC(=O)c1ccc(NC(=O)c2sc3nc(-c4ccccc4)cn3c2C)cc1	H69AR growth 86K 37, PTK2B oligo ant -3.8
Cc1ccc(-c2nnn(CC(=O)N(Cc3cccs3)C(C(=O)NC3CCCC3)c3ccncc3)n2)cc1 (centres undefined)	H69AR growth 86K 29 (no result: Jurkat tox 60K)
O=C(NNC(=O)c1ccc(SCC2CCCO2)c([N+](=O)[O-])c1)c1ccc(F)cc1 (centres undefined)	none (no result: Jurkat tox 60K)
O=C(CSc1ccccc1)Nc1ccncc1	none (no result: Jurkat tox 60K)
COc1ccc(-c2nnn(CC(=O)N(Cc3ccc(F)cc3)C(C(=O)NC3CCCC3)c3ccc(F)cc3)n2)cc1 (centres undefined)	H69AR growth 86K 27, Fibroblast inh 12 (no result: Jurkat tox 60K)
CCCCOc1ccc(CC(=O)NO)cc1	H69AR growth 86K 4.8 (no result: cytoskel mod, PTK2B oligo ant, Jurkat tox 60K)
Oc1ccccc1-c1cc(-c2ccco2)[nH]n1	none (no result: cytoskel mod, Jurkat tox 60K)
COC(=O)c1c(NC(=O)c2ccco2)sc(C)c1C	none
COc1ccc(N2CCN(C(=O)c3ccc(OCc4c(C)noc4C)c(OC)c3)CC2)cc1	none (no result: Jurkat tox 60K)
CCNc1ccc2c(Cl)cc(=O)oc2c1	H69AR growth 86K 37 (no result: PTK2B oligo ant)

Compound activity as filed in PubChem BioAssay.
